The values below come from ChEMBL document CHEMBL1909548, “Ligustrazine derivatives. Part 5: design, synthesis and biological evaluation of novel ligustrazinyloxy-cinnamic acid derivatives as potent cardiovascular agents” (Eur J Med Chem, 2011).

In assay [1] the test system is ECV-304. As to the kind of experiment: Protection against H2O2-induced toxicity in human ECV304 cells assessed as proliferation rate at 25 uM pretreated for 24 hrs before H2O2 challenge measured after 12 hrs by MTT assay. In kind it is functional. Conditions: read-out: Activity. Put shortly: (§1)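 ECV-304 cells were seeded at 6×10³/well and grown to confluence. Cells were pretreated 24 h with compound in DMSO (final ≤0.05%), then given H2O2 (150) for 12 h at 37 °C, 5% CO2. MTT (5 mg/mL) was added for 4 h, formazan dissolved in DMSO, and A570 read. Proliferation rate = [OD(compd)−OD(H2O2)]/[OD(control)−OD(H2O2)]×100%. EC50 was calculated from proliferation rates by formula.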

Assay [2] concerns ECV-304. As to the kind of experiment: Protection against H2O2-induced toxicity in human ECV304 cells assessed as proliferation rate at 12.5 uM pretreated for 24 hrs before H2O2 challenge measured after 12 hrs by MTT assay. In kind it is functional. Conditions: read-out: Activity. Put shortly: as §1
Assay [3] relates to ECV-304. As to the kind of experiment: Protection against H2O2-induced toxicity in human ECV304 cells assessed as proliferation rate at 50 uM pretreated for 24 hrs before H2O2 challenge measured after 12 hrs by MTT assay. The following applies: read-out: Activity. In kind it is functional. The essentials: as §1
In general terms: Formazan colour is commonly taken as a measure of viable cells.

The nature of assay [4]: Antiplatelet activity in rabbit platelet rich plasma assessed as inhibition rate of ADP-induced platelet aggregation at 200 uM after 5 mins by aggregometry. Conditions: Oryctolagus cuniculus. In kind it is functional. Put shortly: (§2)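 Rabbit platelet-rich plasma obtained by centrifuging blood at 1000 rpm for 5 min. Platelet-poor plasma (3000 rpm, 15 min) served as the reference. Platelets were adjusted to 3×10¹¹/L. PRP was mixed with compound at final levels 400, 200, 100 or 50 and incubated at 37 °C for 5 min before aggregation was read. IC50 was derived by linear regression.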

Assay [5] is described as follows: Antiplatelet activity in rabbit platelet rich plasma assessed as inhibition rate of ADP-induced platelet aggregation at 400 uM after 5 mins by aggregometry. In kind it is functional. Conditions: Oryctolagus cuniculus. Put shortly: as §2
A short description of assay [6]: Antiplatelet activity in rabbit platelet rich plasma assessed as inhibition rate of ADP-induced platelet aggregation at 50 uM after 5 mins by aggregometry. In kind it is functional. The following applies: Oryctolagus cuniculus. Put shortly:
as §2

A short description of assay [7]: Antiplatelet activity in rabbit platelet rich plasma assessed as inhibition rate of ADP-induced platelet aggregation at 100 uM after 5 mins by aggregometry. In kind it is functional. The following applies: Oryctolagus cuniculus. Put shortly:
as §2

Assay [8] can be described thus: Antiplatelet activity in rabbit platelet rich plasma assessed as inhibition of ADP-induced platelet aggregation after 5 mins by aggregometry. In kind it is functional. The following applies: Oryctolagus cuniculus. The essentials:
as §2

In assay [9] the test system is ECV-304. As to the kind of experiment: Protection against H2O2-induced toxicity in human ECV304 cells assessed as proliferation rate pretreated for 24 hrs before H2O2 challenge measured after 12 hrs by MTT assay. Format: functional, cell-based. Put shortly:
as §1

In assay [10] the test system is ECV-304. As to the kind of experiment: Protection against H2O2-induced toxicity in human ECV304 cells assessed as proliferation rate at 100 uM pretreated for 24 hrs before H2O2 challenge measured after 12 hrs by MTT assay. Format: functional. The following applies: read-out: Activity. The essentials:
as §1

One may read the inhibition as how much of the control response was suppressed. As usually defined, the IC50 is the concentration that gives 50% inhibition. One may read the EC50 as the concentration needed to bring the measured effect to its halfway point. As to `CCOC(=O)/C=C/c1ccccc1OCc1nc(C)c(C)nc1C`, in the assay with ECV-304 [1], the growth at 25 µM was -109%. Also, the growth at 12.5 µM in the assay with ECV-304 [2] was -1.24%. Also, in the assay on ECV-304 [3], the growth at 50 µM was determined as 327%. Further, the inhibition at 200 µM in [4] is 33.4%. In addition, the inhibition at 400 µM in [5] was 48.1%. Moreover, the inhibition at 50 µM in assay [6] amounted to 16.4%. For the same compound, the inhibition at 100 µM in [7] worked out at 30.1%. Besides, the IC50 in assay [8] was 502 µM. For the same compound, in the assay with ECV-304 [9], the EC50 was 1540 µM.
On to `Cc1nc(C)c(COc2ccc(/C=C/C(=O)O)cc2O)nc1C`, for which the growth at 25 µM with ECV-304 [1] stood at 131%. In the assay with ECV-304 [2], the growth at 12.5 µM stood at 15.3%. Further, in the assay on ECV-304 [3], the growth at 50 µM was determined as 157%. Besides, the inhibition at 200 µM in assay [4] amounted to 60%. Besides, in assay [5], the inhibition at 400 µM turned out to be 87%. Moreover, in assay [6], the inhibition at 50 µM was 3.46%. Further, in assay [7], the inhibition at 100 µM was determined as 11.8%. For the same compound, the IC50 in assay [8] was determined as 176 µM. The EC50 in the assay on ECV-304 [9] was 46 µM. The growth at 100 µM in the assay with ECV-304 [10] was 170%.
For the compound `COc1cc(/C=C/C(=O)O)ccc1OCc1nc(C)c(C)nc1C`, the growth at 25 µM in the assay with ECV-304 [1] was -22.4%. Moreover, the growth at 12.5 µM in the assay on ECV-304 [2] was -12.5%. Moreover, in the assay with ECV-304 [3], the growth at 50 µM is -17.8%. In assay [4], the inhibition at 200 µM is 51.9%. The inhibition at 400 µM in assay [5] turned out to be 73.2%. For the same compound, in assay [6], the inhibition at 50 µM turned out to be 17.5%. Further, the inhibition at 100 µM in assay [7] came out at 47%. Besides, the IC50 in [8] was 157 µM. In the assay with ECV-304 [9], the EC50 was 295 µM. For the same compound, the growth at 100 µM with ECV-304 [10] was -19.6%.
In the case of `Cc1nc(C)c(C)nc1C` [LIGUSTRAZINE], in the assay with ECV-304 [1], the growth at 25 µM was determined as 12.7%. The growth at 12.5 µM with ECV-304 [2] came to 10.4%. Also, in the assay on ECV-304 [3], the growth at 50 µM was 22.1%. Besides, the concentration for a half-maximal effect (EC50) with ECV-304 [9] was determined as 600 µM. Moreover, in the assay with ECV-304 [10], the growth at 100 µM is 42.8%.
Take `CCOC(=O)/C=C/c1ccc(OCc2nc(C)c(C)nc2C)c(O)c1`: the growth at 25 µM with ECV-304 [1] was -8.45%. Besides, the growth at 12.5 µM with ECV-304 [2] is -18.7%. Besides, in the assay on ECV-304 [3], the growth at 50 µM is 10.3%. For the same compound, the inhibition at 200 µM in assay [4] came to 25.7%. In addition, the inhibition at 400 µM in assay [5] is 41.8%. Further, the inhibition at 50 µM in assay [6] is 13.9%. Also, the inhibition at 100 µM in [7] stood at 23%. The IC50 in [8] was found to be 1380 µM. The EC50 in the assay with ECV-304 [9] stood at 139 µM. Further, in the assay on ECV-304 [10], the growth at 100 µM was found to be 37.3%.
On to `Cc1nc(C)c(COc2c(Br)cc(/C=C/C(=O)O)cc2Br)nc1C`, for which the growth at 25 µM in the assay on ECV-304 [1] was -104%. Further, in the assay with ECV-304 [2], the growth at 12.5 µM is -83.8%. Moreover, the growth at 50 µM with ECV-304 [3] is -113%. Also, the inhibition at 200 µM in assay [4] stood at 38.6%. Further, in assay [5], the inhibition at 400 µM amounted to 55.4%. Also, the inhibition at 50 µM in [6] was 5.3%. Also, the inhibition at 100 µM in [7] was determined as 62.8%. For the same compound, the IC50 in assay [8] stood at 1290 µM. Moreover, the EC50 in the assay with ECV-304 [9] is 3280 µM. The growth at 100 µM in the assay with ECV-304 [10] is -85.8%.
Take `COc1cc(/C=C/C(=O)O)cc(OC)c1OCc1nc(C)c(C)nc1C`: the growth at 25 µM in the assay on ECV-304 [1] is -33.8%. The growth at 12.5 µM in the assay with ECV-304 [2] is -74.6%. The growth at 50 µM in the assay on ECV-304 [3] is -95.9%. Moreover, the inhibition at 200 µM in [4] came to 47.3%. The inhibition at 400 µM in assay [5] stood at 64.3%. Moreover, the inhibition at 50 µM in [6] worked out at 33%. Further, the inhibition at 100 µM in [7] was found to be 41%. In addition, the IC50 in assay [8] was 182 µM. Moreover, the EC50 with ECV-304 [9] stood at 3530 µM. For the same compound, the growth at 100 µM with ECV-304 [10] was -132%.
For `CCOC(=O)/C=C/c1cc(Br)cc(Br)c1OCc1nc(C)c(C)nc1C`, the growth at 25 µM in the assay with ECV-304 [1] is -6.88%. Besides, the growth at 12.5 µM in the assay on ECV-304 [2] was -25.7%. The growth at 50 µM in the assay with ECV-304 [3] is 73.9%. In addition, the inhibition at 200 µM in [4] is 15.8%. In addition, the inhibition at 400 µM in [5] worked out at 16.1%. For the same compound, in [6], the inhibition at 50 µM amounted to 9.8%. Moreover, the inhibition at 100 µM in [7] was 13.5%. In addition, in [8], the IC50 is more than 2000 µM. Moreover, the EC50 with ECV-304 [9] is 1590 µM.
`CCOC(=O)/C=C/c1cccc(OC)c1OCc1nc(C)c(C)nc1C`: the growth at 25 µM with ECV-304 [1] turned out to be 58.7%. For the same compound, the growth at 12.5 µM with ECV-304 [2] is -92.5%. The growth at 50 µM in the assay with ECV-304 [3] amounted to 16.6%. The inhibition at 200 µM in assay [4] was determined as 12.5%. The inhibition at 400 µM in [5] came to 28.1%. Further, in assay [6], the inhibition at 50 µM was 6.97%. Besides, the inhibition at 100 µM in assay [7] came to 10.5%. In addition, the IC50 in assay [8] was more than 2000 µM. Also, in the assay on ECV-304 [9], the EC50 stood at 3040 µM.
Turning to `Cc1nc(C)c(COc2ccc(Cl)cc2/C=C/C(=O)O)nc1C`, the growth at 25 µM in the assay on ECV-304 [1] is -44%. The growth at 12.5 µM in the assay on ECV-304 [2] is -98.3%. For the same compound, the growth at 50 µM in the assay on ECV-304 [3] is -153%. For the same compound, the inhibition at 200 µM in assay [4] is 45.6%. For the same compound, the inhibition at 400 µM in [5] is 67%. Moreover, the inhibition at 50 µM in assay [6] was 24.7%. In assay [7], the inhibition at 100 µM turned out to be 38.4%. In addition, the IC50 in assay [8] worked out at 1050 µM. For the same compound, the EC50 in the assay on ECV-304 [9] was 9300 µM.
